Data from ChEMBL document CHEMBL1817588, “Design and synthesis of 1,3-biarylsulfanyl derivatives as new anti-breast cancer agents” (Bioorg Med Chem, 2011).
Calls of active or inactive are those of the source. The rule behind the calls is not given here.

Columns and labels:
[1] = test system: MDA-MB-231; assay: Antiproliferative activity against estrogen receptor-deficient human MDA-MB-231 cells […] after 48 hrs by MTT assay; assay type: functional, cell-based; conditions: MDA-MB-231, 48 h
Procedure, shortened: (§1)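 Cells seeded at 1×10^4/well in DMEM with 10% FBS for 24 h at 37 °C, then exposed to compounds for 48 h. MTT (5 mg/mL) added for 4 h. Formazan dissolved in DMSO and absorbance read at 540 nm. Routine culture used DMEM with 10% FBS, 5% CO2, reduced to 2% FBS for growth inhibition.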

[2] = test system: MCF7; assay: Antiproliferative activity against human MCF7 cells expressing estrogen receptor after 48 hrs by MTT assay; assay type: functional, cell-based; conditions: MCF7, 48 h; procedure, shortened: as §1
[3] = test system: Ishikawa; assay: Antiproliferative activity against human Ishikawa cells expressing estrogen receptor after 48 hrs by MTT assay; assay type: functional, cell-based; procedure, shortened: as §1
[4] = test system: MDA-MB-231; assay: Antiproliferative activity against estrogen receptor-deficient human MDA-MB-231 cells […] at 50 uM after 48 hrs by MTT assay; assay type: functional, cell-based
[5] = test system: Ishikawa; assay: Antiproliferative activity against human Ishikawa cells expressing estrogen receptor at 50 uM after 48 hrs by MTT assay; assay type: functional, cell-based
[6] = test system: MCF7; assay: Antiproliferative activity against human MCF7 cells expressing estrogen receptor at 50 uM after 48 hrs by MTT assay; assay type: functional, cell-based
[7] = test system: Rattus norvegicus; assay: Antiimplantation activity in Sprague-Dawley albino rat at 20 mg/kg, po after 10 days; assay type: functional
Procedure, shortened: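 Sperm-positive adult Sprague-Dawley females (180–220 g) mated with proven-fertile males. Compounds given orally as a gum acacia suspension on days 1–5 post-coitum, 5–7 animals per group. Vehicle-only group served as control.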

[8] = test system: Bone; assay: Antiosteoporotic activity in Sprague-Dawley rat [45Ca] pre-labeled bone assessed as inhibition of PTH-induced bone resorption after 96 hrs
[9] = species: Rattus norvegicus; assay: Displacement of [3H]-estradiol from estrogen receptor in rat uteri after 18 hrs by scintillation counting relative to 17beta-estradiol
Procedure, shortened: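 Cytosol from uteri of immature 20–21-day-old rats, in TEA buffer pH 7.4 (10 mM Tris, 1.5 mM EDTA, 0.02% azide). Incubated in triplicate with fixed 3H-estradiol ± competitor (DMF ≤5% final) for 18 h at 4 °C. Free ligand removed with dextran-coated charcoal (15 min, 800g 10 min), then supernatant counted. RBA taken at 50% inhibition from the bound-versus-log concentration plot.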

[10] = test system: Bone; assay: Antiosteoporotic activity in Sprague-Dawley rat [45Ca] pre-labeled bone assessed as inhibition of PTH-induced bone resorption after 96 hrs relative to control
[11] = test system: HEK293; assay: Antiproliferative activity against human HEK293 cells after 48 hrs by MTT assay; assay type: cell-based; conditions: HEK293, 48 h; procedure, shortened: as §1
[12] = test system: Rattus norvegicus; assay: Antiestrogenic activity in Sprague-Dawley rat assessed as inhibition of uterine weight gain administered as po daily once for 3 days relative to 17alpha-ethynylestradiol; assay type: functional
Procedure, shortened: (§2)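 Immature female Sprague-Dawley rats given oral dosing once daily for 3 days on days 28–30 of age. Antiestrogenic arm co-dosed ethynylestradiol 0.02 mg/kg in 10% ethanol-water. Autopsy 24 h after last dose (day 31). Uterus excised, blotted and weighed, with vaginal opening and cornification also scored. Inhibition computed as (E − T)×100/E versus ethynylestradiol alone. Estrogenic gain expressed as percent increase over vehicle control.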

[13] = test system: Rattus norvegicus; assay: Estrogenic activity in Sprague-Dawley rat assessed as increase in uterine weight administered as po daily once for 3 days relative to control; assay type: functional; parameters: concentration or dose not given beside the values; procedure, shortened: as §2
[14] = test system: HEK293; assay: Antiproliferative activity against human HEK293 cells at 50 uM after 48 hrs by MTT assay; assay type: cell-based; conditions: hek293, 48 h

Row | SMILES | IC50 [1] [µM] | IC50 [2] [µM] | IC50 [3] [µM] | Activity [5] | also measured
1 | COc1ccc(C(CC(=O)c2ccccc2)Sc2ccc(C)cc2)cc1 (centres undefined) | 45 | 23 | 17 | – | –
2 | CCSC(CC(=O)c1ccc(OC)cc1)c1ccc(OC)cc1 (centres undefined) | – | 27 | – | inactive | Activity [4]: inactive
3 | O=C(O)CCSC(CC(=O)c1ccccc1)c1ccccc1 (centres undefined) | 42 | – | 23 | – | Activity [6]: inactive
4 | O=C(CC(Sc1ccc(O)cc1)c1ccc(O)cc1)c1ccc(OCCN2CCCC2)cc1 (centres undefined) | > 50 | 25 | 17.3 | – | Activity [7]: inactive; T/C [8]: 0.934; RBA [9]: 5.15%; inhibition (INH) [10]: 6.6%; IC50 [11]: 28.7 µM; inhibition (INH) [12]: 24%; Activity [13]: 111%
5 | O=C(CC(Sc1ccc(Cl)cc1)c1ccccc1)c1ccc(Cl)cc1 (centres undefined) | 31 | 28 | 24 | – | –
6 | CN(C)CCOc1ccc(C(=O)CC(Sc2ccccc2)c2ccccc2)cc1 (centres undefined) | 27 | > 50 | 20 | – | Activity [7]: inactive; T/C [8]: 0.863; RBA [9]: 0.157%; Activity [14]: Non-toxic; inhibition (INH) [10]: 13.7%; inhibition (INH) [12]: 12%; Activity [13]: 174%
7 | O=C(CC(Sc1ccccc1)c1ccccc1)c1cccc(Cl)c1 (centres undefined) | 32 | 29 | 29 | – | –
8 | O=C(CC(Sc1ccc([N+](=O)[O-])cc1)c1ccccc1)c1ccccc1 (centres undefined) | 44 | – | 23 | – | Activity [6]: inactive
9 | COc1ccc(C(CC(=O)c2ccc(Cl)cc2)Sc2ccccc2)cc1 (centres undefined) | – | – | 25 | – | Activity [4]: inactive; Activity [6]: inactive
10 | COc1ccc(C(=O)CC(Sc2ccccc2)c2ccccc2)cc1 (centres undefined) | 41 | 29 | – | inactive | –
11 | COc1ccc(C(CC(=O)c2ccccc2)Sc2ccc(Cl)cc2)cc1 (centres undefined) | 36 | 25 | 22 | – | –
12 | COc1ccc(C(=O)CC(Sc2ccc(C)cc2)c2ccc(OC)cc2)cc1 (centres undefined) | 28 | 18 | – | inactive | Activity [14]: Non-toxic
13 | O=C(CC(Sc1ccc(O)cc1)c1ccccc1)c1ccc(OCCN2CCCCC2)cc1 (centres undefined) | 16.5 | 9.6 | 16.2 | – | Activity [7]: 100%; T/C [8]: 0.787; RBA [9]: 5.27%; inhibition (INH) [10]: 21.3%; IC50 [11]: 75.2 µM; inhibition (INH) [12]: 34%; Activity [13]: 58%
14 | CCSC(CC(=O)c1ccc(OCCN2CCCCC2)cc1)c1ccccc1 (centres undefined) | 40.2 | 32.8 | 28.5 | – | Activity [7]: inactive; T/C [8]: 0.947; RBA [9]: 0.175%; Activity [14]: Non-toxic; inhibition (INH) [10]: 5.5%; inhibition (INH) [12]: 7%; Activity [13]: 134%
15 | O=C(CC(Sc1ccc(O)cc1)c1cccc(O)c1)c1ccc(OCCN2CCCCC2)cc1 (centres undefined) | 19 | 12.2 | 17 | – | Activity [7]: 100%; T/C [8]: 0.812; RBA [9]: 4.47%; inhibition (INH) [10]: 18.8%; IC50 [11]: 65.8 µM; inhibition (INH) [12]: 31%; Activity [13]: 79%
16 | CCSC(CC(=O)c1ccccc1)c1ccc(O)cc1 (centres undefined) | – | – | – | inactive | Activity [4]: inactive; Activity [6]: inactive
17 | COc1ccc(C(=O)CC(Sc2ccc(Cl)cc2)c2ccccc2)cc1 (centres undefined) | – | – | 22 | – | Activity [4]: inactive; Activity [6]: inactive
18 | O=C(CC(Sc1ccc(Cl)cc1)c1ccccc1)c1ccccc1 (centres undefined) | – | – | – | inactive | Activity [4]: inactive; Activity [6]: inactive

Row | SMILES | IC50 [1] [µM] | IC50 [2] [µM] | IC50 [3] [µM] | Activity [5] | also measured
19 | CCSC(CC(=O)c1ccccc1)c1ccc(OC)cc1 (centres undefined) | – | 24 | – | inactive | Activity [4]: inactive
20 | CC/C(=C(\c1ccccc1)c1ccc(OCCN(C)C)cc1)c1ccccc1 [TAMOXIFEN] | – | 12.5 | 22.5 | – | RBA [9]: 2.2%; inhibition (INH) [12]: 49%; Activity [13]: 155%
21 | O=C(c1ccc(OCCN2CCCCC2)cc1)c1c(-c2ccc(O)cc2)sc2cc(O)ccc12 [RALOXIFENE] | – | – | – | – | T/C [8]: 0.62; inhibition (INH) [10]: 38%
22 | O=C(CC(Sc1ccccc1)c1ccccc1)c1ccc(O)cc1 (centres undefined) | 38 | 24 | – | inactive | –
23 | Cc1ccc(C(CC(=O)c2cccc(Cl)c2)Sc2ccccc2)cc1 (centres undefined) | 36 | 25 | 28 | – | –
24 | CCSC(CC(=O)c1ccc(OCCN(C)C)cc1)c1ccccc1 (centres undefined) | 38 | 27 | – | inactive | Activity [7]: inactive; T/C [8]: 0.944; RBA [9]: 0.246%; inhibition (INH) [10]: 5.6%; IC50 [11]: 32.8 µM; inhibition (INH) [12]: 4%; Activity [13]: 212%
25 | Cc1ccc(SC(CC(=O)c2cccc(Cl)c2)c2ccc(C)cc2)cc1 (centres undefined) | 41 | 27 | – | inactive | –
26 | CCSC(CC(=O)c1ccc(OCCN2CCCC2)cc1)c1ccccc1 (centres undefined) | > 50 | 27 | > 50 | – | Activity [7]: 100%; T/C [8]: 0.963; RBA [9]: 0.191%; inhibition (INH) [10]: 3.7%; IC50 [11]: 29.2 µM; inhibition (INH) [12]: 9%; Activity [13]: 152%
27 | Cc1ccc(SC(CC(=O)c2ccccc2)c2ccccc2)cc1 (centres undefined) | – | – | – | inactive | Activity [4]: inactive; Activity [6]: inactive
28 | Cc1ccc(SC(CC(=O)c2ccc(OCCN(C)C)cc2)c2ccccc2)cc1 (centres undefined) | 28 | > 50 | – | inactive | Activity [7]: inactive; T/C [8]: 0.845; RBA [9]: 0.245%; Activity [14]: Non-toxic; inhibition (INH) [10]: 15.5%; inhibition (INH) [12]: 8%; Activity [13]: 76%
29 | O=C(CC(Sc1ccccc1)c1ccccc1)c1cccc([N+](=O)[O-])c1 (centres undefined) | 38 | 25 | 21 | – | –
30 | CSC(CC(=O)c1ccccc1)c1ccccc1 (centres undefined) | – | 25 | 25 | – | Activity [4]: inactive
31 | O=C(CC(Sc1ccccc1)c1ccc(O)cc1)c1ccccc1 (centres undefined) | 33 | 19 | – | inactive | IC50 [11]: 31.4 µM
32 | O=C(CC(Sc1ccccc1)c1ccccc1)c1ccc2ccccc2c1 (centres undefined) | 48 | 30 | 26 | – | –
33 | O=C(CC(Sc1ccc(Cl)cc1)c1ccccc1)c1ccc([N+](=O)[O-])cc1 (centres undefined) | 29 | 25 | 21 | – | –
34 | COc1ccc(C(CC(=O)c2ccccc2)SCCC(=O)O)cc1 (centres undefined) | 44 | – | 24 | – | Activity [6]: inactive
35 | Cc1cccc(SC(CC(=O)c2ccccc2)c2ccc(O)cc2)c1 (centres undefined) | 35 | 25 | 22 | – | –
36 | O=C(CC(Sc1ccc(O)cc1)c1ccccc1)c1ccc(OCCN2CCCC2)cc1 (centres undefined) | 27 | 28.6 | 16 | – | Activity [7]: 60%; T/C [8]: 0.902; RBA [9]: 0.67%; inhibition (INH) [10]: 9.8%; IC50 [11]: 27.5 µM; inhibition (INH) [12]: 18%; Activity [13]: 101%
